Bioassay records as filed in PubChem BioAssay.
Only some compounds are listed: those with a hit (about 7.2% of all), similar ones and a draw of the others.
PostGolgi ctrl = inhibits growth of the yeast control strain. 98,000 tested, 5% active. inhibition, % at 10 µM. efflux-deficient yeast background strain, growth absorbance A615, 16 h. AID 738
tolC growth inh = E. coli tolC mutant growth inhibition; E. coli BW25113 tolC mutant growth, OD615; growth inhibition, % at 10 µM (by protocol); 65,000 tested, 2.2% active; AID 573;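 active = growth inhibition at or above a cutoff equal to the mean over every tested compound plus 3 SD, cut at about 60% in these data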;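 note: growth measured after 20 h incubation at 37 °C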
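Signal: optical density read at 615 nm; Assay system: E. coli ΔtolC::kan strain BW25113; Times: 20 h incubation with compound, 37 °C; Dosing: 10 µM final, single dose.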
PostGolgi yeast = growth inhibition of a yeast mutant, post-Golgi transport screen; post-Golgi transport phenotypic cell assay; inhibition, % at 10 µM; 98,000 tested, 0.9% active;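 note: yeast cells grown in 1536-well plates; yeast grown about 18 h at 30C before absorbance read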
Ecoli WT expand = blocks growth of wild type E. coli BW25113; growth inhibition, % at 100 µM; 98,000 tested, 0.15% active; OD600 absorbance;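 active = growth inhibition above about 50% at one test dose, limit read from the data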;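 note: growth measured after 20 h incubation at 37 °C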
PLAP act = human PLAP activation | P05187 | 96,000 tested, 1.2% active | AID 696 | purified PLAP enzyme, luminescent substrate read-out; stronger effect = higher value | activation fold at 20 µM; in the data active = activation fold above about 2
Target sequence (P05187 whole entry, looked up): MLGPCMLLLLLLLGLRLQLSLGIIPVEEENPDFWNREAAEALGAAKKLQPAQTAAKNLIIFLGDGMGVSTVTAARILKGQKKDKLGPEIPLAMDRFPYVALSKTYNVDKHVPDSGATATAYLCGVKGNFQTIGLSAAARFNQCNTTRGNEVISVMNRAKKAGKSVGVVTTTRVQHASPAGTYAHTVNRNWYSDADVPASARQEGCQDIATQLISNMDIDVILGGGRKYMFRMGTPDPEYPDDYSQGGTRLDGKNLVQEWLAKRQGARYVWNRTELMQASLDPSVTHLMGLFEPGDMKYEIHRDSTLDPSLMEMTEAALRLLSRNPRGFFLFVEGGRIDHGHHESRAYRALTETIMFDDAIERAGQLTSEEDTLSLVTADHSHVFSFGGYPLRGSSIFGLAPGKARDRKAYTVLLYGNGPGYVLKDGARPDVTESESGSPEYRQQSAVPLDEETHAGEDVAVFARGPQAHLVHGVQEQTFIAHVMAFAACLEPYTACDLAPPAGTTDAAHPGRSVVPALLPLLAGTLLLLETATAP
Numbers stand for hits; – = inactive; · = no result shown. Cut-off read from the data, not from the text of the source, unless noted: active = inhibition above about 30%; inactive = the rest.

SMILES | PostGolgi ctrl | tolC growth inh | PostGolgi yeast | Ecoli WT expand | PLAP act
C=C(C)C(=O)OC1(C(F)(F)F)Oc2cc(C)ccc2NC1=O (centres undefined) | – | · | – | – | –
O=S(=O)(NCc1ccc2c(c1)OCO2)c1cccc(S(=O)(=O)N2CCOCC2)c1 | – | – | – | – | –
CCOC(=O)N1CCC(NC(=O)c2cc(C)c3c(C)nn(-c4ccccc4)c3n2)CC1 | – | – | – | – | –
O=S(=O)(c1cccc(-c2nc3ccccc3s2)c1)N1CCOCC1 | 30.4 | · | – | – | –
Cc1cc(C)n2c(SCc3ccc(Cl)cc3Cl)nnc2n1 | 35.5 | · | – | – | –
Cc1cc(C)n2c(Nc3ccc4c(c3)OCCO4)c(-c3ccccc3)nc2n1 | 44 | · | – | – | –
O=C(c1ccc(S(=O)(=O)N2CCC(c3nc4ccccc4s3)CC2)cc1)N1CCOCC1 | · | – | · | · | –
COCC(=O)N(Cc1cc2cc(OC)ccc2[nH]c1=O)c1ccc(C)cc1 | – | – | – | – | –
C/C(CCc1oc2ccccc2c1-c1ccc(C)o1)=N/O | 47 | 98 | – | – | –
CC(=O)Nc1ccc(S(=O)(=O)Nc2nc3ccccc3s2)cc1 | – | · | – | – | –
OC(c1ccccc1)(c1ccc(F)cc1)C(c1ccccc1)N1CCOCC1 (centres undefined) | 31 | · | – | – | –
COc1ccc(C)cc1NC(=O)CN1CCN(S(=O)(=O)c2ccc(Cl)cc2)CC1 | 49.8 | – | – | – | –
C/C(N)=C(/C#N)C(=O)COC(=O)CC12CC3CC(CC(C3)C1)C2 | – | · | – | – | –
C#CCOC(=O)CCCNc1ccc([N+](=O)[O-])cc1[N+](=O)[O-] | – | · | – | – | –
CCCN(CCC)c1nc2ccccc2nc1C(C#N)C(=O)OCCOC (centres undefined) | – | 80 | – | – | –
COc1ccc(OC2C(=O)N(Cc3ccc4c(c3)OCO4)C2c2sccc2C)cc1 (centres undefined) | – | · | – | – | –
CCCCNc1ncnc2c1cnn2-c1ccc(Cl)cc1 | 35 | – | – | – | –
CC(=O)NCCc1nc2ccccc2n1Cc1ccccc1 | – | – | – | – | –
Cc1cc(NC(c2ccc(Cl)cc2)c2ccc3cccnc3c2O)no1 (centres undefined) | – | · | – | – | 2
O=C1C(C=NCc2ccccn2)=C(O)c2ccccc21 | – | – | – | – | –
CCSc1n[nH]c(=O)[nH]c1=O | – | – | – | – | –
Cc1sc2nc(SCc3nnc(-c4cccs4)o3)n(C3CCCC3)c(=O)c2c1C | 30.3 | – | – | – | –
COc1ccccc1C(=O)Nc1ccc(S(=O)(=O)N2CCc3ccccc32)cc1 | 34 | · | – | – | –
O=C(NCc1ccccn1)C1CCN(S(=O)(=O)N2CCCC2)CC1 | 38.9 | – | – | – | –
Cc1ccc(OCC(=O)N2N=C(C(F)(F)F)CC2(O)C(C)(C)C)cc1C (centres undefined) | 33 | · | – | – | –
SMILES | PostGolgi ctrl | tolC growth inh | PostGolgi yeast | Ecoli WT expand | PLAP act
Cc1ccc2cc(CN(Cc3ccco3)C(=O)NCc3ccccc3)c(=O)[nH]c2c1C | – | – | – | – | –
COc1cc(CNC2CCCC2)cc(Cl)c1OCc1ccccc1Cl | 32.8 | · | – | – | –
CC(C)OCC(O)CN1CCNCC1 (centres undefined) | – | · | – | – | –
CCOC(=O)Cc1cnc(NC(=O)NC(C(=O)OCC)(c2ccccc2)C(F)(F)F)s1 (centres undefined) | – | – | – | – | –
COc1ccc(NC(=O)C(C)Oc2ccc(/C(C)=N\O)cc2)cc1 (centres undefined) | – | – | – | – | –
COc1ccc(OC)c(-c2cc(C3CCN(c4ncccc4[N+](=O)[O-])CC3)[nH]n2)c1 | – | · | – | – | –
CCCOc1ccc(C2/C(=C(\O)c3c(C)[nH]c(C(=O)OC)c3C)C(=O)C(=O)N2CCN(C)C)cc1 (centres undefined) | 32 | – | – | – | –
CCOC(=O)NC(Nc1nc2ccccc2s1)(C(=O)OCC)C(F)(F)F (centres undefined) | – | – | – | – | –
O=S(=O)(/N=C(/Nc1cc(N2CCOCC2)ncn1)c1ccc(F)cc1)c1ccccc1 | – | – | – | – | 2.1
CCOC(=O)c1ccc(-n2[nH]c(-c3ccccc3)cc2=O)cc1 | – | 62 | – | – | –
Cn1c(=O)oc2cc(S(=O)(=O)NCCN3CCCCCC3)ccc21 | – | – | – | – | –
CCc1cc(-c2[nH]ncc2-c2ccc3c(c2)OCO3)c(O)cc1O | · | 100.0 | · | · | 2.5
CC(=O)COC(=O)c1cccc(N2C(=O)C3C4C=CC(C4)C3C2=O)c1 (centres undefined) | 31 | – | – | – | –
C=CCNC1=C(Cl)C(=O)N(c2ccccc2Cl)C1=O | 34.0 | – | – | – | –
O=C(Nc1nccs1)c1cc2sccc2n1Cc1ccc(F)cc1 | – | – | – | – | –
Cc1ccc(S(=O)(=O)N(CC(=O)Nc2cccc([N+](=O)[O-])c2)C2CCCCC2)cc1 | 35 | · | – | – | –
CCCS(=O)(=O)N1CCCC(C(=O)N2CCN(C(=O)OCC)CC2)C1 (centres undefined) | – | – | – | – | –
Cc1ccc(S(=O)(=O)Nc2nc3ccccc3s2)cc1 | 32.3 | · | – | – | –
Clc1ccc(Cn2ncc3c(N4CCCC4)ncnc32)cc1 | – | – | – | – | –
O=C1CCSc2ccc(Cl)cc2N1Cc1cccc(Cl)c1 | 41 | · | – | – | –
CC1=CCC2(CO)COC(c3ccccc3O)C1C2 (centres undefined) | – | – | – | – | –
CSc1nsc(SCC(=O)Nc2ccc(Br)cn2)n1 | 37.8 | · | – | – | –
CCOC(=O)C1=C(CC)Nc2ccccc2N=C1NC(=O)Nc1ccc(Cl)c(Cl)c1 | 65.6 | · | 73.0 | – | –
CCc1cc(=O)oc2c(C)c(OCC(=O)N3CCCc4ccccc43)ccc12 | 33 | · | – | – | –
CN(C)C(=O)CSc1nnc(Cc2ccc([N+](=O)[O-])cc2)o1 | – | · | – | – | –
SMILES | PostGolgi ctrl | tolC growth inh | PostGolgi yeast | Ecoli WT expand | PLAP act
CCCCCCOC(=O)C(C#N)c1nc2ccccc2nc1N1CCN(C)CC1 (centres undefined) | – | 100 | – | – | –
C=CCn1c(NC(=O)c2ccccc2Cl)c(C#N)c2nc3ccccc3nc21 | – | 84.0 | – | – | –
CCOC(=O)c1cc2sccc2n1CCCN1C(=O)c2ccccc2C1=O | 31.6 | – | – | – | –
COc1ccc(CCNC(=O)C2CCN(Cc3nc(-c4ccccc4F)oc3C)CC2)cc1OC | – | – | – | – | –
COC(=O)CSCc1nc2ccccc2[nH]c1=O | · | – | · | · | ·
O=C(Nc1ccc(Cl)cc1C(=O)Nc1ccc(Br)cn1)c1ccco1 | 52 | – | – | – | –
O=C1CCCC2=C1C(O)(C(F)(F)F)C(=O)N2Cc1ccccc1 (centres undefined) | – | – | – | – | ·
Cc1cccc(C)c1OCC(O)Cn1nnc2ccccc21 (centres undefined) | – | · | – | – | –
c1ccc(-c2ccccc2-c2nc(-c3cccnc3)no2)cc1 | 33.7 | 97.9 | 38.5 | – | –
